Measured values published in PubChem BioAssay AID573 (SRMLSC, 2007).
Screen size: about 65,000 compounds; about 1,400 (2.2%) were called active. The full list was thinned out, with actives kept by preference. A number with no mark means an inactive call.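 The calls were made as follows: active = growth inhibition at or above a cutoff equal to the mean over every tested compound plus 3 SD (cut at about 60% in these data); inactive = the rest.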

Assay: growth inhibitors of E. coli tolC mutant, primary screen, strain BW25113 ΔtolC::kan, 384-well (AID 573)
Conditions: OD615, hits give high values, screened at 10 µM (by protocol)
How it was run: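 Test system – E. coli BW25113 ΔtolC::kan, tolC deletion mutant strain · Detection – OD at 615 nm · Buffer or medium – LB with kanamycin 50 µg/mL · Times – 20 h compound exposure of bacteria at 37 °C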

SMILES	growth inhibition
CCOC(=O)c1ccc(NC(=O)CS(=O)(=O)c2cn(CC)c3ccccc23)cc1	12.6%
COc1ccc(-c2n[nH]c(C)c2-c2ccc(OC)c(OC)c2)c(O)c1	38.4%
CCOC(=O)C1CCc2nc3ccccc3c(=O)n21 (stereo not drawn)	-18.7%
COc1ccccc1-c1cc(C(=O)N2CCCCC2)no1	7.63%
CCOc1ccccc1-n1c(SCC(=O)NCc2ccco2)nnc1-c1ccncc1	-11.1%
CCCn1c(=NC(C)=O)c(C(=O)OCC)cc2c(=O)n3ccccc3nc21	-3.58%
Cc1cccc(NC(=O)CSC(N)=O)c1C	-15.7%
COc1ccc(-c2csc(N3CCN(Cc4ccc5c(c4)OCO5)CC3)n2)cc1	5.4%
Cc1cc(NC(=O)CCC2COc3ccccc3O2)no1 (stereo not drawn)	0.5%
O=C(O)C1CC=CCC1C(=O)NCCc1ccccc1 (stereo not drawn)	-21.4%
Cc1ncc(CC(=O)n2cc(C(=O)c3cc(Cl)ccc3O)cn2)s1	5.26%
CCOC(=O)c1c(-n2cnnn2)sc(C)c1C	1.46%
Cc1ccc(C)c(S(=O)(=O)N2CC(=O)Nc3ccccc32)c1	17.8%
Cc1nc2c(C(=O)NCc3ccc4c(c3)OCO4)c[nH]n2c(=O)c1Cc1ccccc1F	100% (active)
Cc1cc2nc(-c3ccc(NC(=O)c4cccnc4)cc3)oc2cc1C	10.2%
CCCC(C(=O)N1CCOCC1)N1C(=O)C2C3C=CC(C3)C2C1=O (stereo not drawn)	-13.1%
COc1ncnc2sc3c(c12)CCCC3	2.48%
Clc1cccc(-c2nc3nc4ccccc4nc3n2Cc2ccco2)c1	68% (active)
CNC(=O)c1c(NC(=O)c2ccc(S(=O)(=O)N3CCOCC3)cc2)sc2c1CCC2	10.9%
O=c1oc2c(CN3CCCCC3)c(O)ccc2c2c1CCCCC2	2.35%
CC(=O)N1C(=O)C2(Nc3ccccc3N2)c2ccccc21	-14%
Cc1cc(C)nc(N2CCN(c3ncnc4c3oc3ccccc34)CC2)n1	-15.7%
COc1cccc(-c2nnc(NC(=O)c3ccc(S(=O)(=O)N(CC(C)C)CC(C)C)cc3)o2)c1	98.8% (active)
O=C(NCc1ccco1)C1CCCN(S(=O)(=O)c2cccc3nonc23)C1 (stereo not drawn)	-21.5%

SMILES	growth inhibition
C=CCn1c(CSc2nc3ccccc3s2)nnc1SCC(=O)NCc1ccco1	29.4%
CC1CCCCN1S(=O)(=O)c1ccc(C(=O)Nc2nnc(-c3cccs3)o2)cc1 (stereo not drawn)	99.1% (active)
CCCC(=O)Nc1c(O)c2ccccc2[nH]c1=O	-32.1%
Cc1cc(C)c(C#N)c(SCc2ccccc2C(=O)O)n1	8.75%
CCOc1ccc(C(C)C)cc1S(=O)(=O)n1nc(C)cc1C	24.3%
Clc1ccc(Nc2nc(-c3cccs3)cs2)nc1	81.1% (active)
COc1ccc(S(=O)(=O)N2CCOCC2)cc1C(=O)Nc1nc2ccccc2s1	-15.6%
Cc1ccc(C)c(S(=O)(=O)n2cnc3ccccc32)c1	7.6%
CCOC(=O)CSc1nnc(-c2cccc(Br)c2)o1	-4.64%
COc1ccccc1NC(=O)c1ccc(C)s1	14.1%
O=C(Nc1ccc(Cl)cn1)Nc1cccs1	6.13%
COC(=O)c1ccc(NC(=O)CSc2nnc(CNc3ccc(OC)cc3)n2C)cc1	3.76%
CCOC(=O)c1[nH]c2ccc(OC)cc2c1NC(=O)N1CCOCC1	-1.42%
COc1ccc(C2N=C(N)N=C(N)N2c2ccccc2)cc1OC (stereo not drawn)	4.96%
Cn1c(=O)[nH]c(=O)c2c1nc(N(CCO)Cc1ccccc1)n2Cc1ccccc1Cl	0.78%
CCOC(=O)N1CCN(C(=O)C2CCN(c3ncnc4c3sc3cccc(F)c34)CC2)CC1	32.2%
CCCN(CCC)C(=O)C1c2ccccc2Oc2ccccc21	17.6%
Cc1ccc(Cn2c(C)nc3c(c2=O)c2nc4ccccc4nc2n3Cc2ccco2)cc1	29.2%
CCOC(=O)N1CCC(NC(=O)Cn2cc3c(n2)CCCCC3)CC1	-12.2%
CCN(CC)S(=O)(=O)c1cccc(C(=O)Nc2ccccc2)c1	38.8%
Cc1oc(C)c(C(=O)NCCCC(=O)O)c1C(=O)NCCCC(=O)O	-20.2%
COc1c(F)c(F)c(-c2csc(N)n2)c(F)c1F	9.92%
Cc1cc(C)c(C#N)c(SCc2[nH]nc3c2C(c2ccccc2)C(C#N)=C(N)O3)n1 (stereo not drawn)	18.3%
CCSC1=C(C#N)C(=O)n2c1cc1c2CCCC1	11.6%

SMILES	growth inhibition
COc1ccc2c(c1)CCc1c(C(=O)N3CCc4ccccc4C3)noc1-2	77.6% (active)
Cc1ccc(C2(c3ccc(C)cc3)NC(=O)N(Cc3c(C)noc3C)C2=O)cc1	94.9% (active)
Cc1cc(C)n(-c2nc(SCC(=O)N3CCCC3)c3c4c(sc3n2)CCCC4)n1	85.9% (active)
CC(=O)c1sc2nc(SCC(=O)N3CCCCC3)[nH]c(=O)c2c1C	8.81%
COC(=O)CNS(=O)(=O)c1ccc(Cc2ccc(S(=O)(=O)NCC(=O)OC)cc2)cc1	69.7% (active)
CCOC(=O)c1cc(-c2ccc(Cl)s2)nc2c1c(C)nn2C	8.55%
COc1ccc(-c2cc(C(F)(F)F)nc(SCCC(=O)NCc3ccco3)n2)cc1	-9.96%
COC(=O)CSc1nc(C2CC2)nc2ccccc12	15.2%
COc1c(Br)cc2c(C)c(C(=O)N3CCOCC3)oc2c1Br	0.15%
Cc1nnc(SCC(=O)NCCOc2ccc(Cl)cc2)n1-c1ccccc1	-1.57%
COC(=O)NC1(C(F)(F)F)NC(=O)N(C2CCCCC2)C1=O (stereo not drawn)	-5.17%
O=C(CSc1nnc(-c2ccco2)n1CC1CCCO1)c1ccccc1 (stereo not drawn)	-11.9%
COc1ccc(CC(=O)Nc2ccc(-c3nnc(-c4ccccc4)o3)cc2)cc1	-6.58%
O=C(CSc1nc2ccccc2o1)N1CCN(c2ccccc2)CC1	5.08%
COC(=O)c1ccc2c(c1)S(=O)(=O)NC(=NCCCN1CCOCC1)S2	-18.4%
Cc1cc(=O)[nH]c(=S)[nH]1	-13.2%
CCOC(=O)N1CCN(C(=O)c2cn(C)c3ccc(S(=O)(=O)N4CCCC4)cc3c2=O)CC1	-22.7%
O=C(COC(=O)c1ccc(Oc2ccccc2)cc1)Nc1nnc(-c2ccccc2)o1	100% (active)
CCCCN(C)C(=O)C1CCN(Cc2ccccn2)CC1	-9.54%
C=CCNC(=O)CCCOc1cccc(C)c1	-3.22%
CC(C)Cn1c(N)c(C(=O)NCc2cccs2)c2nc3ccccc3nc21	79.5% (active)
COc1ccc(Nc2cc(C)nc(-n3nc(C)cc3C)n2)cc1	17.6%
CCOc1ccccc1NC(=O)CCN1CCN(S(=O)(=O)c2ccc(OC)cc2)CC1	-7.02%
COc1ccccc1N1CCN(C(=O)c2cc(-c3ccc(Br)cc3)on2)CC1	63.8% (active)

SMILES	growth inhibition
C=CCn1c(SCC(=O)Nc2nc3ccccc3s2)nnc1-c1ccccc1O	87.9% (active)
COc1ccc2c(c1)OC(O)(C(F)(F)C(F)F)CC2=O (stereo not drawn)	100% (active)
CCOc1ccccc1Oc1cn[nH]c1-c1ccc(OC)cc1O	98.2% (active)
Clc1ccc(Cn2ncc3c(NCc4cccnc4)ncnc32)cc1	18.6%
O=C(NCc1ccco1)c1cc2sccc2n1Cc1ccc(F)cc1	56.9%
Cc1cc(C(F)(F)F)c(C#N)c(SCC(=O)NC2CC2)n1	16.2%
COC(=O)CSC1=C(C#N)C(c2ccccc2OC)C(C(=O)OC)C(=O)N1 (stereo not drawn)	-1.55%
COc1ccc(Cc2nnc(NS(=O)(=O)Cc3ccccc3)s2)cc1	5.52%
CC(C)c1ccc(N2CC(C(=O)Nc3nccs3)CC2=O)cc1 (stereo not drawn)	9.63%
CCCOc1ccc2c3c(c(=O)oc2c1OCCC)CCC3	73% (active)
CC(C)Cc1cc(C(=O)NCCc2ccccc2)no1	9.12%
CCOC(=O)C1CCN(c2ncnc3c2oc2ccc(Br)cc23)CC1	100% (active)
COc1ccc(C2=NOC(C(=O)NCc3ccco3)C2)cc1OC (stereo not drawn)	-12.4%
COCC(C)n1c(SCc2ccc(C(=O)OC)o2)nc2ccccc2c1=O (stereo not drawn)	33.1%
Cc1ccc(S(=O)(=O)N2CC(=O)Nc3ccccc32)cc1C	-6.32%
COc1ccccc1Nc1ncnc2c1oc1ccccc12	-1.75%
O=C(Nc1ccc(Cl)cn1)c1cnn2cccnc12	-3.45%
Cn1c(=O)[nH]c(=O)c2c1nc(NCCCn1ccnc1)n2Cc1cccc(Br)c1	-18.6%
Cc1nc2c(-c3ccccc3)c(C)[nH]n2c(=O)c1Cl	98% (active)
CC(=O)Nc1ccc(-c2nn3c(C)nnc3s2)cc1C	-9.56%
CCS(=O)(=O)n1nc(-c2ccc(OC)cc2)nc1SC	2.8%
